Type in all cases: functional
Experiment [1] has as its system Trichophyton rubrum. As to the kind of experiment: Antifungal activity against Trichophyton rubrum CCC 113 after 48 hrs by broth microdilution technique. Conditions: CCC 113, 48 h.
Experiment [2] deals with Candida albicans. As to the kind of experiment: Antifungal activity against Candida albicans ATCC 10231 after 48 hrs by broth microdilution technique. The following applies: ATCC 10231, 48 h. The procedure, abridged: (§1)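 Yeasts were tested by CLSI broth microdilution in RPMI-1640 buffered to pH 7.0 with MOPS, with compound from 250 down to 0.98 in DMSO stocks. Trays were held at 30 °C in a moist, dark chamber. MIC100, the lowest concentration giving total visual inhibition against the growth control, was read by eye at 48 h.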

The subject of experiment [3] is Nannizzia gypsea. Description: Antifungal activity against Microsporum gypseum CCC 115 after 48 hrs by broth microdilution technique. Conditions: CCC 115, 48 h. An outline of the steps: (§2)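 Moulds and dermatophytes were run by CLSI broth microdilution in MOPS-buffered RPMI-1640 at pH 7.0. Aspergillus was incubated at 30 °C and dermatophytes at 28–30 °C, in a moist, dark chamber. MIC100, the lowest concentration with no visible growth, was read visually at a time set by growth of the control fungus.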
For orientation: In broth dilution the organism is exposed to a series of concentrations in liquid medium.

In experiment [4] the test system is Cryptococcus neoformans. Description: Antifungal activity against Cryptococcus neoformans ATCC 32264 after 48 hrs by broth microdilution technique. The following applies: ATCC 32264, 48 h. The procedure, abridged:
as §1

The test system of experiment [5] is Aspergillus fumigatus. As to the kind of experiment: Antifungal activity against Aspergillus fumigatus ATCC 26934 after 48 hrs by broth microdilution technique. Conditions: ATCC 26934, 48 h. An outline of the steps:
as §2

In experiment [6] the test system is Aspergillus niger. As to the kind of experiment: Antifungal activity against Aspergillus niger ATCC 9029 after 48 hrs by broth microdilution technique. Conditions: ATCC 9029, 48 h. An outline of the steps:
as §2

The test system of experiment [7] is Trichophyton mentagrophytes. Description: Antifungal activity against Trichophyton mentagrophytes ATCC 9972 after 48 hrs by broth microdilution technique. The following applies: ATCC 9972, 48 h. An outline of the steps:
as §2

The test system of experiment [8] is Saccharomyces cerevisiae. As to the kind of experiment: Antifungal activity against Saccharomyces cerevisiae ATCC 9763 after 48 hrs by broth microdilution technique. The following applies: ATCC 9763, 48 h. An outline of the steps: as §1
Experiment [9] relates to Aspergillus flavus. Description: Antifungal activity against Aspergillus flavus ATCC 9170 after 48 hrs by broth microdilution technique. Conditions: ATCC 9170, 48 h. An outline of the steps: as §2

What is called MFC is the smallest concentration meeting the test's criterion for killing the fungus. A word on the MIC: it is the lowest concentration that inhibits growth of the organism.

In brackets after ≈: the same amount, converted by molar mass. Some results are limits rather than exact numbers.

Regarding `C(=C\c1ccc2ccccc2n1)/c1cccnc1`, the MFC in experiment [1] is 250 µg/mL (≈ 1080 µM); in [2], above 250 µg/mL; in [3], 250 µg/mL (≈ 1080 µM); in [4], 250 µg/mL (≈ 1080 µM); in experiment [5] it was above 250 µg/mL; in experiment [6], above 250 µg/mL. In addition, the MFC is 250 µg/mL (≈ 1080 µM) in experiment [7], above 250 µg/mL in [8] and above 250 µg/mL in experiment [9]. The MIC in experiment [1] is 62 µg/mL (≈ 267 µM); in experiment [2] it was 250 µg/mL (≈ 1080 µM); in experiment [3], 62 µg/mL (≈ 267 µM); in experiment [4], 125 µg/mL (≈ 538 µM); in experiment [5], 125 µg/mL (≈ 538 µM); in [6] it was 125 µg/mL (≈ 538 µM). The MIC in experiment [7] stood at 62 µg/mL (≈ 267 µM); in experiment [8], 250 µg/mL (≈ 1080 µM); in experiment [9], 125 µg/mL (≈ 538 µM).

Turning to `Clc1ccc2nc(-c3cccnc3)ccc2c1`, the MFC in experiment [1], in [3], in [4] and in experiment [7] was 125 µg/mL (≈ 519 µM) each time. For the same compound, the MIC is 31 µg/mL (≈ 129 µM) in experiment [1]; above 250 µg/mL in [2]; 31 µg/mL (≈ 129 µM) in experiment [3]; 62 µg/mL (≈ 258 µM) in experiment [4]; above 250 µg/mL in [5]; above 250 µg/mL in experiment [6]. The MIC was 31 µg/mL (≈ 129 µM) in [7], above 250 µg/mL in experiment [8] and above 250 µg/mL in [9].

For the compound `Fc1ccc2nc(-c3cccnc3)ccc2c1`, the MFC is 62 µg/mL (≈ 276 µM) in [1]; 62 µg/mL (≈ 276 µM) in experiment [3]; 250 µg/mL (≈ 1110 µM) in experiment [4]; 250 µg/mL (≈ 1110 µM) in experiment [5]; above 250 µg/mL in [6]; 62 µg/mL (≈ 276 µM) in experiment [7]. The same compound showed an MFC in [9] of 250 µg/mL (≈ 1110 µM). Moreover, the MIC in [1] is 62 µg/mL (≈ 276 µM); in experiment [2] it was above 250 µg/mL; in experiment [3], 62 µg/mL (≈ 276 µM); in [4] it was 62 µg/mL (≈ 276 µM); in [5], 125 µg/mL (≈ 557 µM); in [6] it was 250 µg/mL (≈ 1110 µM). For the same compound, the results for the MIC in experiment [7], in experiment [8] and in experiment [9] were 62 µg/mL (≈ 276 µM), above 250 µg/mL and 125 µg/mL (≈ 557 µM), respectively.

As to `Clc1ccc2nc(-c3ccncc3)ccc2c1`, the minimal fungicidal concentration (MFC) in experiment [1] is 125 µg/mL (≈ 519 µM); in experiment [3], 125 µg/mL (≈ 519 µM); in [4], 250 µg/mL (≈ 1040 µM); in [7] it was 125 µg/mL (≈ 519 µM). In addition, the MIC is 125 µg/mL (≈ 519 µM) in experiment [1]; above 250 µg/mL in experiment [2]; 125 µg/mL (≈ 519 µM) in experiment [3]; 125 µg/mL (≈ 519 µM) in experiment [4]; above 250 µg/mL in [5]; above 250 µg/mL in experiment [6]. Besides, the results for the MIC in [7], in [8] and in experiment [9] were 125 µg/mL (≈ 519 µM), above 250 µg/mL and above 250 µg/mL, respectively.

For the origin of these results see ChEMBL document CHEMBL2157922, “Synthesis and antifungal activity of diverse C-2 pyridinyl and pyridinylvinyl substituted quinolines” (2012).
